Experimental data: ChEMBL document CHEMBL3397000, “Rapid synthesis of 4-arylchromenes from ortho-substituted alkynols: A versatile access to restricted isocombretastatin A-4 analogues as antitumor agents” (Eur J Med Chem, 2015)
pIC50: −log10 of the molar value.

How the values were obtained:
[1] = Cytotoxicity against human HCT116 cells after 72 hrs by CellTitre-Blue assay; assay type: functional; conditions: HCT-116, 72 h
Ovis aries = organism: Ovis aries; assay: Inhibition of sheep brain tubulin polymerization at 10 uM by DAPI staining-based fluorescence assay
[2] = Cytotoxicity against human HCT116 cells at 10 uM after 72 hrs by CellTitre-Blue assay; assay type: functional; conditions: HCT-116, 72 h
[3] = Inhibition of sheep brain tubulin polymerization by DAPI staining-based fluorescence assay; parameters: species or system Ovis aries
Procedure, shortened: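 Tubulin was purified by two assembly–disassembly cycles and held at ~2–3 mg/mL in MES assembly buffer with MgCl₂, EGTA and GTP, pH 6.6. Assembly was followed continuously at 37 °C by DAPI fluorescence. IC50 is the concentration halving the maximum assembly rate versus the no-compound rate; mean of three experiments. Reference agents were run the same day.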

[4] = Cytotoxicity against human H1299 cells after 72 hrs by CellTitre-Blue assay; assay type: functional; conditions: NCI-H1299, 72 h
Procedure, shortened: (§1)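 ATCC lines grown in DMEM (4.5 g/L glucose) with 10% FCS and 1% glutamine at 37 °C, 5% CO₂. Seeded at 5×10³ cells/well and cultured 24 h. Compound added from DMSO (final <0.1%) for 72 h. Resazurin (CellTiter-Blue) added for 2 h, then fluorescence read at ex 560/em 590 nm. IC50 is the 50% fluorescence drop versus untreated cells, in triplicate.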

MDA-MB-231 = assay: Cytotoxicity against human MDA-MB-231 cells after 72 hrs by CellTitre-Blue assay; assay type: functional; conditions: MDA-MB-231, 72 h; procedure, shortened: as §1
K562 = assay: Cytotoxicity against human K562 cells after 72 hrs by CellTitre-Blue assay; assay type: functional; conditions: K562, 72 h
Procedure, shortened: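 Cells were kept in RPMI 1640 with 10% FCS and 1% glutamine, humidified, 37 °C, 5% CO₂. Plated at 5×10³ cells/well, grown 24 h, then exposed 72 h to compound delivered in DMSO (below 0.1% final). Viability was read by resazurin reduction over 2 h (fluorescence ex 560, em 590 nm). IC50 is the 50% signal loss relative to untreated wells; triplicate runs.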

Row | SMILES | inhibition (Ovis aries) | pIC50 [3] | GI50 [1] | inhibition at 10 µM [2] | GI50 [4] | GI50 (MDA-MB-231) | GI50 (K562)
1 | COc1cc(C2=CCOc3ccc(-c4ccccc4)cc32)cc(OC)c1OC | < 10% |  | 400 nM |  |  |  | 
2 | COc1ccc(/C=C\c2cc(OC)c(OC)c(OC)c2)cc1O [COMBRETASTATIN A4] |  | 5.85 | 2.1 nM |  | 5.1 nM | 3.2 nM | 4.3 nM
3 | C=C(c1ccc(OC)c(O)c1)c1cc(OC)c(OC)c(OC)c1 |  | 5.66 | 2.2 nM |  | 5 nM | 4.1 nM | 5.2 nM
4 | COc1ccc2c(c1O)OCCC2c1cc(OC)c(OC)c(OC)c1 (stereo not drawn) |  | 5.21 | 75 nM |  | 80 nM | 60 nM | 75 nM

More lines, main results first:

Row | inhibition (Ovis aries) | pIC50 [3] | SMILES | GI50 [1] | inhibition at 10 µM [2] | GI50 [4] | GI50 (MDA-MB-231) | GI50 (K562)
5 | < 10% |  | COc1cc(C2=CCOc3cc(F)ccc32)cc(OC)c1OC |  | < 10% |  |  | 
6 |  | 5.30 | COc1ccc2c(c1N)OCC=C2c1cc(OC)c(OC)c(OC)c1 | 50 nM |  | 60 nM | 65 nM | 60 nM
7 | < 10% |  | COc1cc(C2=CCOc3cc(CO)ccc32)cc(OC)c1OC |  | < 10% |  |  | 
8 | < 10% |  | COc1ccc2c(c1Br)OCC=C2c1cc(OC)c(OC)c(OC)c1 | 300 nM |  |  |  | 
9 |  | 5.39 | COc1ccc2c(c1N)OCCC2c1cc(OC)c(OC)c(OC)c1 (stereo not drawn) | 50 nM |  | 60 nM | 65 nM | 70 nM
10 |  | 5.43 | COc1ccc2c(c1O)OCC=C2c1cc(OC)c(OC)c(OC)c1 | 10 nM |  | 15 nM | 25 nM | 32 nM
